Entries after “also recorded” stand apart in the source; their conditions may differ.
Tests used:
[1] = tested on: patients with previously untreated poor-risk AML; format: in vivo
[2] = tested on: patients with previously untreated poor-risk AML; test: Phase I trial of selinexor plus 7+3: response; format: in vivo, human; conditions: for Median overall survival: 95% CI 3.74–NR
[3] = Plasma pharmacokinetics of selinexor; format: in vivo, human; conditions: for Tmax / AUC(0-t) / Cmax: human, plasma; for AUC(0-t): AUC0–8h
gated CD34+ cells = test: Ex vivo sensitivity of patient bone marrow MNCs, flow cytometry for apoptosis; format: cell-based, human
How it was run: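 Screening bone marrow aspirates were Ficoll-enriched for mononuclear cells and plated at 3 million cells per mL. Cells were incubated 20 hours with titrated test compound, alone or combined with 40 µmol/L cytarabine or 1 µmol/L daunorubicin. Apoptosis (active caspase-3) was measured by flow cytometry on gated CD34+ cells. Of 10 samples, 2 were excluded for low viability or <5% CD34+ cells, leaving 8.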

[4] = tested on: patients with previously untreated poor-risk AML; test: G-banding cytogenetic analysis of bone marrow aspirates at follow-up; format: in vivo, human
How it was run: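 G-banding cytogenetics was done on each patient's bone marrow aspirate at diagnosis and, for most patients, at response assessment. Marrow aspirations and biopsies for response were taken between days 28 and 72 after induction or reinduction: daunorubicin/cytarabine 7+3 (or 5+2) plus oral test compound at 60 or 80 mg.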

[5] = tested on: pediatric patients with relapsed or refractory acute leukemia; conditions: selinexor plus fludarabine and cytarabine; cited from earlier work
[6] = tested on: AML cell lines and AML patient cells; test: Preclinical combination studies of selinexor and daunorubicin; format: cell-based; conditions: Supplementary Figs. S1 and S2, Supplementary Table S1
[7] = 16 response eligible patients, poor-risk by NCCN criteria
[8] = 19 patients evaluable for response
[9] = treatment failure (n = 9), baseline 1, 5 not assessed

For O=C(/C=C\n1cnc(-c2cc(C(F)(F)F)cc(C(F)(F)F)c2)n1)NNc1cnccn1 [selinexor], the “Patients who died during the treatment or follow-up phases” value ([1]; 21 patients, majority related to relapsed or refractory AML) was 62%, the “Grade 3/4 nonhematologic TEAE sepsis” value ([1]; grade 3/4, selinexor + 7+3, 21 patients) was 14% and the “Median time to a platelet count ≥50,000” value ([1]; human, in vivo) was 35 days. The “Median time to absolute neutrophil count (ANC) ≥500” value ([1]; human, in vivo) was 26 days, the “Patients with at least one grade 3/4 AE” value ([1]; human, in vivo) was 95% and the “Only grade 3 AE during maintenance therapy” value ([1]; in vivo) was “fatigue”. For the same molecule, the “Patients who experienced at least 1 TEAE” value ([1]; in vivo) was “Every patient”, the “Patients who experienced diarrhea or hyponatremia” value ([1]; in vivo) was “None” and the “CRi after second induction” value ([2]; 6 patients who received a second induction (selinexor + 5+2)) was 17%. For the same molecule, the CR/CRi rate ([2]; 7 evaluable patients with TP53 mutation at diagnosis (6 with complex karyotype)) was 43%, the “Median OS” value ([2]; 10 responding patients, median follow-up 28.9 months) was “not reached” and the CR/CRi rate ([2]; 16 evaluable patients treated at the RP2D (80 mg)) was 50%. For the same molecule, the CR/CRi rate [2, 7] was 50%, the Treatment failures [2, 7] was 50% and the “Evaluable patients alive at 12 months (12-month OS)” value ([2]; 19 evaluable patients) was 47.4%. The Median overall survival ([2]; 19 evaluable patients, median follow-up 26.9 months) was 10.3 months, the “CR/CRi rate (overall response rate)” value [2, 8] was 53% and the “Patients who achieved CR” value [2, 8] was 42%. The “Patients who achieved CRi” value [2, 8] was 11%, the “Treatment failures due to refractory AML” value [2, 8] was 47% and the CR ([2]; age ≥60, n = 16) was 7 (44) no. (%). For the same molecule, the “CR + CRi” value ([2]; age ≥60, n = 16) was 9 (56) no. (%), the CRi ([2]; age ≥60, n = 16) was 2 (13) no. (%) and the Treatment failure ([2]; age ≥60, n = 16) was 7 (44) no. (%). For the same molecule, the CR ([2]; age ≥70, n = 8) was 3 (38) no. (%), the “CR + CRi” value ([2]; age ≥70, n = 8) was 3 (38) no. (%) and the CRi ([2]; age ≥70, n = 8) was 0 (0) no. (%). For the same molecule, the “Patients alive at median follow-up” value ([2]; all 21 patients, median follow-up 28.9 months) was 38%, the Median overall survival ([2]; entire cohort, n = 21) was 10.3 months and the CR ([2]; evaluable patients, n = 19) was 8 (42.1) no. (%). The “CR + CRi” value ([2]; evaluable patients, n = 19) was 10 (52.6) no. (%), the CRi ([2]; evaluable patients, n = 19) was 2 (10.5) no. (%) and the Treatment failure ([2]; evaluable patients, n = 19) was 9 (47.4) no. (%). The Responders alive ([2]; median follow-up of 28.9 months) was 60%, the “Responding patients who remained in CR/CRi” value ([2]; median follow-up of over 2 years, all underwent allogeneic stem cell transplant in first remission) was 5 of 10 and the CR/CRi rate ([2]; patients who had previously received a hypomethylating agent (8 patients)) was 13%. For the same molecule, the CR ([2]; prior HMA, n = 8) was 1 (13) no. (%), the “CR + CRi” value ([2]; prior HMA, n = 8) was 1 (13) no. (%) and the CRi ([2]; prior HMA, n = 8) was 0 (0) no. (%). The Treatment failure ([2]; prior HMA, n = 8) was 7 (87) no. (%), the CR ([2]; sAML, n = 12) was 3 (25) no. (%) and the “CR + CRi” value ([2]; sAML, n = 12) was 4 (33) no. (%). The CRi ([2]; sAML, n = 12) was 1 (8) no. (%), the Treatment failure ([2]; sAML, n = 12) was 8 (67) no. (%) and the “Exposure (based on AUC) on days 1 and 15” value ([3]; day 1 versus day 15) was “similar”. The Tmax ([3]; oral, Mean Tmax, day 15, delayed absorption) was 4 h, the AUC(0-t) ([3]; po, 60 mg, selinexor 60 mg oral, day 1, 4 patients) was 1850 ± 972 ng·h/mL and the AUC(0-t) ([3]; po, 60 mg, selinexor 60 mg oral, day 15, 3 patients) was 1710 ± 1030 ng·h/mL. It also gave a Cmax ([3]; po, 60 mg, Cmax, selinexor 60 mg oral, day 1, 4 patients) of 457 ± 196 ng/mL, a Cmax ([3]; po, 60 mg, Cmax, selinexor 60 mg oral, day 15, 3 patients) of 392 ± 290 ng/mL and a Cmax ([3]; po, 60 mg, Mean Cmax, selinexor 60 mg oral, day 1, 4 patients) of 1030 nM. The Tmax ([3]; po, 60 mg, Tmax, selinexor 60 mg oral, day 1, 4 patients) was 2 ± 3.2 h, the Tmax ([3]; po, 60 mg, Tmax, selinexor 60 mg oral, day 15, 3 patients) was 4 ± 1.2 h and the AUC(0-t) ([3]; po, 80 mg, selinexor 80 mg oral, day 1, 17 patients) was 2590 ± 1110 ng·h/mL. It also gave an AUC(0-t) ([3]; po, 80 mg, selinexor 80 mg oral, day 15, 13 patients) of 2100 ± 1080 ng·h/mL, a Cmax ([3]; po, 80 mg, Cmax, selinexor 80 mg oral, day 1, 17 patients) of 601 ± 302 ng/mL and a Cmax ([3]; po, 80 mg, Cmax, selinexor 80 mg oral, day 15, 13 patients) of 482 ± 288 ng/mL. The Cmax ([3]; po, 80 mg, Mean Cmax, selinexor 80 mg oral, day 1, 17 patients) was 1360 nM, the Tmax ([3]; po, 80 mg, Tmax, selinexor 80 mg oral, day 1, 17 patients) was 2 ± 2.2 h and the Tmax ([3]; po, 80 mg, Tmax, selinexor 80 mg oral, day 15, 13 patients) was 4 ± 2.5 h. The “AUC0–8h” value ([3]; selinexor 60 mg oral, day 1, 4 patients) was 1,853 ng/h/mL, the “AUC0–8h” value ([3]; selinexor 80 mg oral, day 1, 17 patients) was 2,590 ng/h/mL and the “Synergy between selinexor and daunorubicin” value (gated CD34+ cells; titrated selinexor with 1 µmol/L daunorubicin, patient samples ex vivo) was “no synergy”. For the same molecule, the “Effects of the combination on apoptosis” value (gated CD34+ cells; titrated selinexor with 40 µmol/L cytarabine or 1 µmol/L daunorubicin) was “additive”, the “Cytogenetics at follow-up: Chr 5 abnormalities” value ([4]; responders (n = 10), baseline 0) was 0 no and the “Cytogenetics at follow-up: Chr 7 abnormalities” value ([4]; responders (n = 10), baseline 1) was 1 no. The “Cytogenetics at follow-up: Other Chr abnormalities” value ([4]; responders (n = 10), baseline 2) was 0 no, the “Cytogenetics at follow-up: Complex” value ([4]; responders (n = 10), baseline 3) was 1 no and the “Cytogenetics at follow-up: Diploid” value ([4]; responders (n = 10), baseline 4) was 8 no. For the same molecule, the “Cytogenetics at follow-up: Chr 7 abnormalities” value ([4]; treatment failure (n = 9), baseline 0, 5 not assessed) was 0 no, the “Cytogenetics at follow-up: Chr 5 abnormalities” value [4, 9] was 1 no and the “Cytogenetics at follow-up: Other Chr abnormalities” value [4, 9] was 0 no. For the same molecule, the “Cytogenetics at follow-up: Diploid” value ([4]; treatment failure (n = 9), baseline 3, 5 not assessed) was 2 no, the “Cytogenetics at follow-up: Complex” value ([4]; treatment failure (n = 9), baseline 4, 5 not assessed) was 1 no and the “Patients who tested negative for measurable residual disease” value [5] was 5 patients. The “Interaction between selinexor and daunorubicin” value [6] was “strong synergistic interactions; also recorded: strong synergy”.

Reference: paper PMC7787346 (Clinical cancer research : an official journal of the …, 2019)
